Data on 1 compound can be found in ChEMBL document CHEMBL4346709, “Design and Optimization Leading to an Orally Active TTK Protein Kinase Inhibitor with Robust Single Agent Efficacy” (J Med Chem, 2019).

Data set [1] has as its target T1, Dual specificity protein kinase CLK2 (Homo sapiens, UniProt P49760). Kind of data set: Inhibition of recombinant human GST-tagged CLK2 catalytic domain (137 to 498 residues) expressed in baculovirus expression system by Z'-LYTE assay.
Target sequence in this assay (P49760 whole entry, the tested form may be a part): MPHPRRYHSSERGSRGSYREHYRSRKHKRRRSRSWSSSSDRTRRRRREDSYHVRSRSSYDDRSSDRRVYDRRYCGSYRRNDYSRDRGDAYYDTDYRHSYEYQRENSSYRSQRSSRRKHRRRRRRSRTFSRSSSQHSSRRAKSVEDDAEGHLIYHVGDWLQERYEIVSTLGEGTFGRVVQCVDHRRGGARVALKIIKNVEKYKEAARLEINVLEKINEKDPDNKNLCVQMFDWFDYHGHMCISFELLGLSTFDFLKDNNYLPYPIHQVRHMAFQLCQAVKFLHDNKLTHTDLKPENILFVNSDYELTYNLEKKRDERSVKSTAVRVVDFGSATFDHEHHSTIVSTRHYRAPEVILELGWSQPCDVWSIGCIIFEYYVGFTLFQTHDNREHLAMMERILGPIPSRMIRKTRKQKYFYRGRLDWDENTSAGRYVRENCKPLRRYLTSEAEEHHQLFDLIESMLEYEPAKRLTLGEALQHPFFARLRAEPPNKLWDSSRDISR
Data set [2] is described as follows: Toxicity in CB17 SCID mouse xenografted with human CAL51 cells assessed as loss of body weight at 30 to 120 mg/kg, po administered every seven days for 16 days and measured up to 31 days. Format: organism-based. Conditions: in vivo. An outline of the steps:
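Female CB17 SCID mice bearing subcutaneous CAL-51 xenografts (2×10^6 cells). Oral dosing once weekly at 30-120 mg/kg, or 30 mg/kg BID once weekly, for 16 days. Body weight loss tracked alongside tumour measurements, against vehicle.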

Data set [3] deals with T1, Dual specificity protein kinase CLK2. The data set can be described thus: Inhibition of recombinant human GST-tagged CLK2 catalytic domain (137 to 498 residues) expressed in baculovirus expression system at 3 uM by Z'-LYTE assay relative to control. An outline of the steps:
(§1)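 Kinase selectivity panel: single-point assessment at 3 µM, n=1.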
Target sequence in this assay (P49760 whole entry, looked up, the tested form may be a part): as the sequence (P49760 whole entry, the tested form may be a part) above

The next data set addresses LRRK2 G2019S mutant (Homo sapiens, UniProt Q5S007, G2019S). The data set can be described thus: Inhibition of recombinant human GST-tagged LRRK2 G2019S mutant catalytic domain (970 to 2527 residues) expressed in baculovirus expression system at 3 uM using LRRKtide as substrate measured after 1 hr by Alexa-fluor-647 ADP tracer-based ADAPTA assay relative to control. Conditions: probe LRRKtide. An outline of the steps:
as §1

The subject of another data set is Mus musculus. The data set can be described thus: Inhibition of mitosis in human CAL51 cells xenografted in CB17 SCID mouse assessed reduction in pHH3 ser10 level at 30 mg/kg, po administered as single dose measured after 1 hr by MSD electrochemiluminescent immunoassay. It counts as functional, organism-based. An outline of the steps: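 CB17 SCID mice bearing CAL-51 tumours of 300-500 mm3 given compound orally. At preset time points the mice were euthanised and the tumours dissected and snap-frozen in liquid nitrogen. pHH3 Ser10 or cleaved caspase measured by MSD electrochemiluminescent immunoassay kit. Data are mean ± SEM.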
In general terms: In xenograft studies the graft and the host belong to different species.

For data set [4], the system named is CAL-51. Kind of data set: Antitumor activity against human CAL51 cells xenografted in CB17 SCID mouse assessed as tumor growth inhibition at 30 mg/kg, po […] for 16 days and measured twice per week up to 31 days by caliper method relative to control. Format: functional. Particulars: CAL-51, po, read-out: TGI. Summed up:
(§2)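 Female CB17 SCID mice, 6-8 weeks old, inoculated subcutaneously with 2×10^6 CAL-51 cells. Oral dosing once weekly (QW) at 30-120 mg/kg, or 30 mg/kg BID QW, for 16 days, against vehicle control. Tumour long and short axes measured twice weekly by digital caliper; volume = width² × length/2. Values are TGI; data are mean ± SEM.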

Data set [5] has as its target T2, Testis-specific serine/threonine-protein kinase 1 (Homo sapiens, UniProt Q9BXA7).
T2 sequence (Q9BXA7 whole entry): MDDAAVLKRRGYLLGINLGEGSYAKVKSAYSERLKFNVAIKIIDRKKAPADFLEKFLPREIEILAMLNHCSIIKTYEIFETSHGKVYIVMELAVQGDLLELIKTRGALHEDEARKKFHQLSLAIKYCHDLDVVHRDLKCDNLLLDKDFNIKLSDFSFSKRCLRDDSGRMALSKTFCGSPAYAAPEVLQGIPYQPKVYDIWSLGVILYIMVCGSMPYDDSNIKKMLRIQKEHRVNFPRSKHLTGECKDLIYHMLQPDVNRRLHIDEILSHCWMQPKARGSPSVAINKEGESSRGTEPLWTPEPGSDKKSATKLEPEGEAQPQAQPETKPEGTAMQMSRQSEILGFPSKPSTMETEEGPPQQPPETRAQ
The data set can be described thus: Inhibition of recombinant human full length His-tagged TSSK1 expressed in baculovirus expression system by Z'-LYTE assay.

The target of data set [6] is T3, Leukocyte tyrosine kinase receptor (Homo sapiens, UniProt P29376). Kind of data set: Inhibition of recombinant human GST-tagged LTK cytoplasmic domain (450 to 864 residues) expressed in baculovirus expression system by Z'-LYTE assay.
T3 sequence (P29376 whole entry, the tested form may be a part): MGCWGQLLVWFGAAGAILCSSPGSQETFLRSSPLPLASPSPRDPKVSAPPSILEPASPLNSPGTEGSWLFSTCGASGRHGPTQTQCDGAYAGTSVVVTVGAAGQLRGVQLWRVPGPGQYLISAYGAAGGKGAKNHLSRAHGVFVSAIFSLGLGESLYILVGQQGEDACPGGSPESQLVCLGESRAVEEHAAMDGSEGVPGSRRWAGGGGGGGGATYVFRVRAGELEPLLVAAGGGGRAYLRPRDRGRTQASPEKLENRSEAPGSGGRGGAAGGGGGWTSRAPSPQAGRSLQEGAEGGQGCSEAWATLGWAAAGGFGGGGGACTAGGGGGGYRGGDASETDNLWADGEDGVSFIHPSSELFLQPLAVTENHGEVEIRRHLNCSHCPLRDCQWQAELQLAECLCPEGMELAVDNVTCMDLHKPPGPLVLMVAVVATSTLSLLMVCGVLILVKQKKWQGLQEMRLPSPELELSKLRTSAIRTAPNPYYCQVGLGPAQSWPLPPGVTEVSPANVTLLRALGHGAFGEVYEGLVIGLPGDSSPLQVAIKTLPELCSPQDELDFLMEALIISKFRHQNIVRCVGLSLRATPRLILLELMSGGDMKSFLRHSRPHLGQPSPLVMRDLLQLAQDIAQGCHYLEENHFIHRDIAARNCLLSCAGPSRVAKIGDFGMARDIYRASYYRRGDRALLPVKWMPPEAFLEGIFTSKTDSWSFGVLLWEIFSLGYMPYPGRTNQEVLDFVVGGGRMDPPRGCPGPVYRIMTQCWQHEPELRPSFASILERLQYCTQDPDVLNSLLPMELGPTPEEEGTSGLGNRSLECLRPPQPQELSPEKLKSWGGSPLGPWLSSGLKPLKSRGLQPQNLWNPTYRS
The target of data set [7] is T4, Mitogen-activated protein kinase 9 (Homo sapiens, UniProt P45984). Kind of data set: Inhibition of recombinant human full length His-tagged JNK2 expressed in baculovirus expression system by Z'-LYTE assay.
Target sequence in this assay (P45984 whole entry): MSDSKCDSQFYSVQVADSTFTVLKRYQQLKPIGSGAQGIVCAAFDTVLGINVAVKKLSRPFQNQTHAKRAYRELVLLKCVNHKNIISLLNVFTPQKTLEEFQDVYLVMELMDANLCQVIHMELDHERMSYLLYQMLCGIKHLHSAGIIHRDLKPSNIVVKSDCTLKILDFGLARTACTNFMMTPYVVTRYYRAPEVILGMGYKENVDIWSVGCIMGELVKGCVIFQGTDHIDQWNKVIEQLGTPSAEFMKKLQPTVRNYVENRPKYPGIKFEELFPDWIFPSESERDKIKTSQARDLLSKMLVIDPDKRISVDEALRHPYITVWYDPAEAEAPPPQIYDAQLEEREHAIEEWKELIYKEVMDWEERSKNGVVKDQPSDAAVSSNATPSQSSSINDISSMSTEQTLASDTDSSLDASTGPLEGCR
Data set [8] has as its target T5, Dual specificity tyrosine-phosphorylation-regulated kinase 3 (Homo sapiens) (UniProt O43781).
T5 sequence (whole entry): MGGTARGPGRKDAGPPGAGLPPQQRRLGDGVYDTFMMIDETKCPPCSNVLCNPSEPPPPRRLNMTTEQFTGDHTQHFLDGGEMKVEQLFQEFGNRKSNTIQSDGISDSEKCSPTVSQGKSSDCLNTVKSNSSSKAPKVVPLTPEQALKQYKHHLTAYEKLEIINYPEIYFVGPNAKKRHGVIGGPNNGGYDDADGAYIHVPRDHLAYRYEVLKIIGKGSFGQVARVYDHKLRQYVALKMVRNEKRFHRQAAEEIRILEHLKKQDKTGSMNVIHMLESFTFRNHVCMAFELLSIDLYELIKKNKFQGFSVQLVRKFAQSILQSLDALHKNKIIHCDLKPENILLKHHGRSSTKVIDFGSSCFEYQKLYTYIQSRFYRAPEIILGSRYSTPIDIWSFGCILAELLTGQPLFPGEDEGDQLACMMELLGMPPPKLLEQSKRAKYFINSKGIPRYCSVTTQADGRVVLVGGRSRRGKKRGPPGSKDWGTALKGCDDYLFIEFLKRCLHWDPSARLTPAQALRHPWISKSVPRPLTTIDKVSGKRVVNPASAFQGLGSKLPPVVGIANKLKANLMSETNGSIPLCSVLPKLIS
The data set can be described thus: Inhibition of recombinant human full length GST-tagged DYRK3 expressed in baculovirus expression system at 3 uM by Z'-LYTE assay relative to control. Summed up: as §1

Data set [9] concerns CAL-51. Kind of data set: Antitumor activity against human CAL51 cells xenografted in po dosed CB17 SCID mouse assessed as tumor growth inhibition administered every seven days for 16 days and measured twice per week up to 31 days by caliper method. Format: functional, organism-based. Summed up: as §2
Data set [10] deals with Mitogen-activated protein kinase 10 (Homo sapiens, UniProt P53779). The data set can be described thus: Inhibition of recombinant human full length N-terminal GST-tagged JNK3 expressed in baculovirus expression system by Z'-LYTE assay.
In data set [11] the target is T4, Mitogen-activated protein kinase 9. The data set can be described thus: Inhibition of recombinant human full length His-tagged JNK2 expressed in baculovirus expression system at 3 uM by Z'-LYTE assay relative to control. Summed up: as §1
Target sequence in this assay (P45984 whole entry, looked up): as the sequence (P45984 whole entry) above
Another data set is filed under the species Homo sapiens. The data set can be described thus: Selectivity ratio of IC50 for recombinant human full length His-tagged JNK2 expressed in baculovirus expression system to IC50 for inhibition of Kinase Tracer 236 binding to recombinant human full-length GST-tagged TTk expressed in baculovirus expression system.
For data set [12], the target named is T3, Leukocyte tyrosine kinase receptor. Kind of data set: Inhibition of recombinant human GST-tagged LTK cytoplasmic domain (450 to 864 residues) expressed in baculovirus expression system at 3 uM by Z'-LYTE assay relative to control. An outline of the steps:
as §1

pIC50: −log10 of the molar value. Active and inactive are the calls of the source. The rule behind the calls is not given here.

LRRK2 G2019S mutant, sequence (Q5S007 whole entry G2019S, the tested form may be a part): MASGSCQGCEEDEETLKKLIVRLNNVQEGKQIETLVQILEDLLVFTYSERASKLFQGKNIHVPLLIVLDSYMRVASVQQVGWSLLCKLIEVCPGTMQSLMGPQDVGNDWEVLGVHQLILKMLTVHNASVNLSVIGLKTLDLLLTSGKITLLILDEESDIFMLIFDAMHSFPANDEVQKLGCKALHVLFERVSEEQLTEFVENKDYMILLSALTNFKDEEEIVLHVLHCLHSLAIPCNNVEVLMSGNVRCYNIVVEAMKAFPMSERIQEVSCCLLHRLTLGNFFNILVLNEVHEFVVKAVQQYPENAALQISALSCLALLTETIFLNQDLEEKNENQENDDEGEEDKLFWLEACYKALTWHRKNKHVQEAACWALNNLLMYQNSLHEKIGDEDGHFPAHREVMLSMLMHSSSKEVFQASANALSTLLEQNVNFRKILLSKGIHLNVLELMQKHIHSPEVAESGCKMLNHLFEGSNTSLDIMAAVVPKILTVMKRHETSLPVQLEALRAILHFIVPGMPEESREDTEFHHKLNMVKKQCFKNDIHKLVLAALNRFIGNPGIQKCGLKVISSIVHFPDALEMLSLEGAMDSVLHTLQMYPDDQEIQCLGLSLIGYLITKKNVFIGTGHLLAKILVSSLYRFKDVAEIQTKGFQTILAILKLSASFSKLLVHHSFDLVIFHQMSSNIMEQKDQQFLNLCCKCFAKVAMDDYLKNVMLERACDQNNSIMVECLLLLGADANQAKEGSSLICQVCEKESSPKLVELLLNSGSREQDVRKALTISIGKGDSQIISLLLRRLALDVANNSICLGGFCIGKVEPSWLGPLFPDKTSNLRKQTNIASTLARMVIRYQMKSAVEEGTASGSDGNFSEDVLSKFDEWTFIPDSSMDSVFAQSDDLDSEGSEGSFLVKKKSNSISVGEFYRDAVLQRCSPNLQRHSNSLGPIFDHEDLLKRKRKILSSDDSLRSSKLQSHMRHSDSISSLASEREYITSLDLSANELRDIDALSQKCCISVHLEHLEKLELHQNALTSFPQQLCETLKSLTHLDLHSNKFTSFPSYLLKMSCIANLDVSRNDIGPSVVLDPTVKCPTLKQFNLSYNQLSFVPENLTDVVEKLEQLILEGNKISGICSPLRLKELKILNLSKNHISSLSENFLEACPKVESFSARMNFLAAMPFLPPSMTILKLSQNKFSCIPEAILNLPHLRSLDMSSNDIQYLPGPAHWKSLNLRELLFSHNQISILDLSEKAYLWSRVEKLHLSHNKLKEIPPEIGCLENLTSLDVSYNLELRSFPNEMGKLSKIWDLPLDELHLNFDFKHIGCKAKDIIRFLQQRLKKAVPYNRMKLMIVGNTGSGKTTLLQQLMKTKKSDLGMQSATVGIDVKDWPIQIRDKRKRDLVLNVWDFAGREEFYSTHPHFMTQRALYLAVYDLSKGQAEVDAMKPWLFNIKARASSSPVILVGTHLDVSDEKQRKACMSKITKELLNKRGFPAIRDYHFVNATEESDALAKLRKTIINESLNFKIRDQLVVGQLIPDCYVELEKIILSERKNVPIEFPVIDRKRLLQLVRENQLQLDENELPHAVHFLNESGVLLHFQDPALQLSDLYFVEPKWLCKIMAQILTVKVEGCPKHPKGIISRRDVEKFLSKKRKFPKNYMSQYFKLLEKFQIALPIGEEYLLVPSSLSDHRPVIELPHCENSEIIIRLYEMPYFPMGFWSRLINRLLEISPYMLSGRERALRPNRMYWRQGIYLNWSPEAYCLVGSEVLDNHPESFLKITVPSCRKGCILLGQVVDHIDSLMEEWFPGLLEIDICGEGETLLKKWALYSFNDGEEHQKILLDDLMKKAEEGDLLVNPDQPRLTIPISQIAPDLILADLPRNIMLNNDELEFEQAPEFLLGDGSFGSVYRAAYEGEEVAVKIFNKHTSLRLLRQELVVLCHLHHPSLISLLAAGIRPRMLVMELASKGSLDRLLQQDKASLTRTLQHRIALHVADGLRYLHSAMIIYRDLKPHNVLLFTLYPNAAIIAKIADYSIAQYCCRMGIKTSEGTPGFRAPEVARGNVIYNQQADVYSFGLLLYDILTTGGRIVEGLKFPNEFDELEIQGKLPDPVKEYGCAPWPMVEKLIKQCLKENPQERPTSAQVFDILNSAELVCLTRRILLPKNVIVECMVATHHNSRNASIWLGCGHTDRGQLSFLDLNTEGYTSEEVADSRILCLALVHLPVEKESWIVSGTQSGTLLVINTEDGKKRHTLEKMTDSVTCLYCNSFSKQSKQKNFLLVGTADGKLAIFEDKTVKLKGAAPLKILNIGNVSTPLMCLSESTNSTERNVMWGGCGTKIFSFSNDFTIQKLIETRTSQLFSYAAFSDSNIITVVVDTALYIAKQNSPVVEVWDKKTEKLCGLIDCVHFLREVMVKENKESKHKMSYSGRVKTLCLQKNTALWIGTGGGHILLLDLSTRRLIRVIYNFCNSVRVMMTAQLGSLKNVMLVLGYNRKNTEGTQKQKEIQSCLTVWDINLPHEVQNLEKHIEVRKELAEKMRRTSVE

Take `C[C@@H](Oc1cc(C(=O)N(C)C)ccc1Nc1nc(O[C@H]2CC[C@@](C)(O)CC2)c2c(Cl)c[nH]c2n1)C(F)(F)F`: the pIC50 (commonly the IC50 on a negative log10 scale, so that one unit is a factor of ten) is 9.58 in [1]; 9.66 in data set [5]; 9.25 in data set [6]; 10.23 in data set [7]; 9.97 in [10]. In addition, the Activity result in [2] is given as “Non-Toxic”. In addition, the inhibition in data set [3], in data set [8], in [11] and in data set [12] was over 80% throughout. For the same compound, on LRRK2 G2019S mutant, the inhibition (as a rule, the drop in the measured response relative to a control, in per cent) at 1 h, 3 µM was over 80%. The inhibition entry with Mus musculus was “Active”. In the data set on CAL-51 [4], the inhibition in vivo at 30 mg/kg stood at 84%. Moreover, the TGI entry in the data set with CAL-51 [9] is “Dose-dependent effect”. For the same compound, the Ratio IC50 in the data set filed under Homo sapiens was under 100.
